Reference: article PMC3705926 (Journal of ethnopharmacology, 2010)

Key:
[1] = tested on: 2ERE-luciferase reporter (ER) in MCF-7 cells; test: 2ERE-luciferase reporter gene assay in transiently transfected MCF-7 cells; format: cell-based, human; details: 1 μg/ml, 16 h
5-HT7 [2] = molecular target: T1, 5-HT7 (Homo sapiens, UniProt P34969); test: Serotonin 5-HT7 receptor radioligand binding; details: read-out: IC50, binding to serotonin receptor 5-HT7
5-HT7 [3] = molecular target: T1, 5-HT7; test: GTP shift experiment, [3H]LSD binding with or without 100 μM GTP
5-HT1A = molecular target: T2, 5-HT1A (Homo sapiens, UniProt P08908); test: Serotonin 5-HT1A receptor radioligand binding; details: read-out: IC50, binding to serotonin receptor 5-HT1A
T2 sequence (P08908 1-422): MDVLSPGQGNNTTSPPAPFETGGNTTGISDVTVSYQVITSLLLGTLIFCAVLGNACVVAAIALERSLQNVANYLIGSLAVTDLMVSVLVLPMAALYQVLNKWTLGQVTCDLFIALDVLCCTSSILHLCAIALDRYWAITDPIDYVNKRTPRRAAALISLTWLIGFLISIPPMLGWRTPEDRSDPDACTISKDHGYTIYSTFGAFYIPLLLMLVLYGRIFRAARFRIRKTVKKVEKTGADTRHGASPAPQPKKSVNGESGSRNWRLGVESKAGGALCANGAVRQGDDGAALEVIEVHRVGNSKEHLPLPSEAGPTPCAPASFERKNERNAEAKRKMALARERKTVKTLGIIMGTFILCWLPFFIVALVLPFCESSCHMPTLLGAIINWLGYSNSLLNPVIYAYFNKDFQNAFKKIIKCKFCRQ
Procedure, shortened: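 Competition binding used Cos M6 cell membrane homogenate with [3H]5-CT (1.0 nM final) in 100 mM Tris-HCl, 1 mM EDTA, 1% ascorbic acid, pH 7.7, at 37°C for 30 min. Binding was stopped by rapid filtration and four ice-cold buffer washes, then counted by scintillation. IC50 came from non-linear curve fitting of at least triplicate determinations.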

[4] = [3H]-LSD displacement, absence of GTP, two-site fit

T1 sequence (P34969 whole entry): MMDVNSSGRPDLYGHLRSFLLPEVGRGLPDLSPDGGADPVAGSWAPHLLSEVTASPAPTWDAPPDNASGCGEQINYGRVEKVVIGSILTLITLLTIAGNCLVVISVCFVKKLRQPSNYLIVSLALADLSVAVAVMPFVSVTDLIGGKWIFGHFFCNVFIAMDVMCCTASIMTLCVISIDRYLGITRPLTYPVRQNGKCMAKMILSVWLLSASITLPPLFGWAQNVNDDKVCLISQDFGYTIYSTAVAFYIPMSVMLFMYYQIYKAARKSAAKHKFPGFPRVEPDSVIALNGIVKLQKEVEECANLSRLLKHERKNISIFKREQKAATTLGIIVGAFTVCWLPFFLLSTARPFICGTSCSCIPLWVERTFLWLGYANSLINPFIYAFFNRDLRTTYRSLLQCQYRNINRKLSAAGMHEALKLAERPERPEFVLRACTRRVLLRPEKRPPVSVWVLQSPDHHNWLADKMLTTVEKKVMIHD

Substance	fold increase in luciferase activity [1]	IC50 (5-HT7 [2])	IC50, high-affinity state (5-HT7 [3]; [4])	IC50, low affinity state (5-HT7 [3]; [4])	Ki, high-affinity state (5-HT7 [3]; [4])	Ki, low affinity state (5-HT7 [3]; [4])	agonist/antagonist character at the 5-HT7 receptor (5-HT7 [3]; from GTP shift of the binding curve)	IC50 after addition of GTP (monophasic, low-affinity state) (5-HT7 [3]; with 100 μM GTP)	Ki after addition of GTP (5-HT7 [3]; with 100 μM GTP)	IC50 (5-HT1A)
5, 6-Z-fadyenolide [Compound 2]	9.8 fold	23.2 µM	–	–	–	–	–	–	–	–
9, 10-methylenedioxy-5, 6-Z-fadyenolide [Compound 1]	not active	8.3 µM	0.014 µg/mL	37.7 µg/mL	0.00848 µg/mL	0.0267 µg/mL	partial agonist	11.5 µg/mL	6880 µg/mL	16.1 µM
piperolide [Compound 3]	8.4 fold	34.7 µM	–	–	–	–	–	–	–	–
